Measured values: ChEMBL document CHEMBL1177649, “Synthesis and structure-affinity relationships of novel small molecule natural product derivatives capable of discriminating between serotonin 5-HT1A, 5-HT2A, 5-HT2C receptor subtypes” (Bioorg Med Chem, 2010)
pKi: −log10 of the molar value.

What was measured:
Format in all cases: cell-based
[1] = molecular target: T1, 5-hydroxytryptamine receptor 2A (Homo sapiens, UniProt P28223); assay: Displacement of [3H]methylspiperone from human cloned 5HT2A receptor expressed in HEK293 cells after 90 mins by liquid scintillation counting
T1 sequence (P28223 whole entry): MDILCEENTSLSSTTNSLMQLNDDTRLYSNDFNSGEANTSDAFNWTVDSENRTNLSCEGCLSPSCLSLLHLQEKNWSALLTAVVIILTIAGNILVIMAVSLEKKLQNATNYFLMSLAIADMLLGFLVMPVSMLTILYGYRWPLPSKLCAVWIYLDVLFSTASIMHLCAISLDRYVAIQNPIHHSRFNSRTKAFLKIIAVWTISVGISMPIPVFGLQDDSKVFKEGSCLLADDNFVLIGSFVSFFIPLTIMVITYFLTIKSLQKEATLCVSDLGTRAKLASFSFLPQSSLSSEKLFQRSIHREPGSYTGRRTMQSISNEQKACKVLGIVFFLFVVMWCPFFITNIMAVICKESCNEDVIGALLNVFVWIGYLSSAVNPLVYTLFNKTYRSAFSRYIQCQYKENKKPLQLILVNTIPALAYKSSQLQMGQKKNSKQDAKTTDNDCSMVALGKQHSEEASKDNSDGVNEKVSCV
In short: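 Nonspecific binding defined with 5 μM mianserin. Compounds in DMSO or DMSO:0.01 N HCl, non-aqueous solvent ≤1:300. Incubated ≥90 min at 25°C, then filtered. Ki from IC50 by Cheng-Prusoff, with the curve bottom fixed at zero for partial displacement. Geometric mean ± SD of 3–4 experiments in triplicate.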

[2] = molecular target: T2, 5-hydroxytryptamine receptor 1A (Homo sapiens) (UniProt P08908); assay: Displacement of [3H]MPPF from human cloned 5HT1A receptor expressed in HEK293 cells at 3 uM after 90 mins by liquid scintillation counting
T2 sequence (whole entry): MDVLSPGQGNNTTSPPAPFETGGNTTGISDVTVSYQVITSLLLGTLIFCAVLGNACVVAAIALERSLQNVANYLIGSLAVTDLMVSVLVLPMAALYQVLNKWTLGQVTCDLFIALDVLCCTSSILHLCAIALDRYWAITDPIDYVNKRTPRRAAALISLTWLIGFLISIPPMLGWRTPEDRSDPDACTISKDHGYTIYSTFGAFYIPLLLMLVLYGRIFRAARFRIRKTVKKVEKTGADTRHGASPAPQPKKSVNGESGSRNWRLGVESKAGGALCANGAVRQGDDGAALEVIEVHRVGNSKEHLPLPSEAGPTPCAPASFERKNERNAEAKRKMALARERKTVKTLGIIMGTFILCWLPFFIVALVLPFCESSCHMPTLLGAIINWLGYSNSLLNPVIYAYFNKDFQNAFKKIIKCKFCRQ
In short: (§1)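 Crude membranes from HEK293 cells stably expressing the receptor (G418 selection) in 50 mM Tris, pH 7.4. Radioligand targeted at ~500 pM. Compound added from a 3 mM DMSO stock diluted 1:1000. Nonspecific binding defined with 5 μM NAN-190 (5-HT1A) or 5 μM mianserin (5-HT2C). Incubated ≥90 min at 25°C, then filtered through PEI-soaked GF/C filters. Percent displacement of specific binding; triplicates, 3–4 experiments.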

[3] = molecular target: T3, 5-hydroxytryptamine receptor 2C (Homo sapiens) (UniProt P28335); assay: Displacement of [3H]mesulergine from human cloned 5HT2C receptor expressed in HEK293 cells at 3 uM after 90 mins by liquid scintillation counting; in short: as §1
T3 sequence (whole entry): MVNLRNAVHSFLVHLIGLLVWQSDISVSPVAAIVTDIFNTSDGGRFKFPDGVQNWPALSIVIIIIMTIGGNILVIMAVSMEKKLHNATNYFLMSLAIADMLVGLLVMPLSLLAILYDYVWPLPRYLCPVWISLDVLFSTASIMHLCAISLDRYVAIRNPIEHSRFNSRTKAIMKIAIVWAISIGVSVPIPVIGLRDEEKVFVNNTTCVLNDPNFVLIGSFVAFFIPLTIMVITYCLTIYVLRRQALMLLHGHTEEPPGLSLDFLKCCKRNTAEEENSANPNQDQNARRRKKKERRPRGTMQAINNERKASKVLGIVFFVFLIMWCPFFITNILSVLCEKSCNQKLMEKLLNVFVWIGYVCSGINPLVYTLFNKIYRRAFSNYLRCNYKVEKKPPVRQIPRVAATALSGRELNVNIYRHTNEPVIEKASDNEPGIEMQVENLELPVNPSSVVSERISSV

[4] = molecular target: T1, 5-hydroxytryptamine receptor 2A; assay: Displacement of [3H]methylspiperone from human cloned 5HT2A receptor expressed in HEK293 cells at 3 uM after 90 mins by liquid scintillation counting
In short: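 Crude membranes from HEK293 cells stably expressing the receptor (calcium phosphate transfection, G418-selected clones), in 50 mM Tris pH 7.4. Single-point screen: 3 mM DMSO stock diluted 1:1000. Radioligand targeted at about 500 pM, nonspecific binding defined by 5 μM mianserin. Incubated at least 90 min at 25°C, then filtered on PEI-soaked GF/C filters and washed cold. Percent specific displacement, triplicates, 3–4 experiments.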

[5] = molecular target: T4, 5-hydroxytryptamine receptor 2C (Homo sapiens, UniProt P28335); assay: Displacement of [3H]mesulergine from human cloned 5HT2C receptor expressed in HEK293 cells after 90 mins by liquid scintillation counting
T4 sequence (P28335 whole entry): T3 sequence (whole entry)

SMILES | pKi [1] | Activity [2] [%] | Activity [3] [%] | Activity [4] [%] | pKi [5]
CN1C(=N)N(C)/C(=C/c2c[nH]c3cc(F)ccc23)C1=O | 6.63 | 2 | 0 | 79 | 
CN1C(=N)N(C)/C(=C/c2c[nH]c3ccc(Br)cc23)C1=O |  | 18 | 64 | 37 | 
CN1C(=N)NC(=O)/C1=C\c1c[nH]c2ccc(Cl)cc12 |  | 9 | 0 | 9 | 
Cc1cc2c(cc1I)N(C(=O)Nc1cccnc1)CC2 |  |  |  |  | 8.49
CN1C(=N)NC(=O)/C1=C\c1c[nH]c2ccc(Br)cc12 |  | 6 | 0 | 0 | 
CCN1C(=N)N(C)/C(=C\c2c[nH]c3ccc(Br)cc23)C1=O |  | 0 | 18 | 9 | 
CN1C(=N)N(C)/C(=C/c2c[nH]c3ccc(Cl)cc23)C1=O |  | 9 | 43 | 22 | 
CN1C(=N)NC(=O)/C1=C\c1c[nH]c2cc(Cl)c(Cl)cc12 |  | 4 | 10 | 0 | 
CN1C(=N)N(C)/C(=C/c2c[nH]c3ccc(F)cc23)C1=O |  | 4 | 0 | 10 | 
CCN1C(=N)N(C)/C(=C\c2c[nH]c3ccc(I)cc23)C1=O |  | 15 | 46 | 35 | 
CN1C(=N)N(C)/C(=C/c2c[nH]c3cc(Cl)ccc23)C1=O |  | 3 | 49 | 0 | 6.78
O=C(Nc1cccnc1)N1CCc2cc(I)c(Cl)cc21 |  |  |  |  | 8.49
Cc1ncccc1Oc1ccc(NC(=O)N2CCc3cc(I)ccc32)cn1 |  |  |  |  | 8.49
Cc1ncccc1Oc1ccc(NC(=O)N2CCc3cc(Br)ccc32)cn1 | 5.40 |  |  |  | 8.49
CN1C(=N)N(C)/C(=C/c2c[nH]c3cc(Cl)c(Cl)cc23)C1=O |  | 0 | 79 | 12 | 7.34
CN1C(=N)NC(=O)/C1=C\c1c[nH]c2cc(Cl)ccc12 |  | 1 | 0 | 0 | 
CCN1C(=N)N(C)/C(=C/c2c[nH]c3cc(Br)ccc23)C1=O |  | 0 | 49 | 0 | 
CN1C(=N)N(C)/C(=C/c2c[nH]c3cc(Br)ccc23)C1=O |  |  |  |  | 5.66
CN1C(=N)NC(=O)/C1=C\c1c[nH]c2ccc(F)cc12 |  | 0 | 19 | 0 | 
CN1C(=N)NC(=O)/C1=C\c1c[nH]c2cc(F)ccc12 |  | 0 | 1 | 6 | 
CN1C(=N)NC(=O)/C1=C\c1c[nH]c2ccccc12 |  | 0 | 6 | 0 | 
O=C(Nc1cccnc1)N1CCc2ccccc21 | < 5.00 |  |  |  | 
